Compound activity (PubChem BioAssay)
Most compounds without a hit are left out; they make up all but 4% or so of the library.
Granule exo inh: blocks lytic granule exocytosis. TALL-104 LAMP-1 surface exposure, flow cytometry; cells stimulated with thapsigargin and PMA. AID 651702. inhibition, % at 10 µM. actives 0.66% (n = 360,000);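 active = inhibition above about 55%, limit read from the data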
UPR CHOP act: activators of apoptotic arm of unfolded protein response (CHOP) | CHO-CHOP luciferase reporter, UPR activation, luminescence; percent of tunicamycin response over DMSO baseline | AID 449763 | actives 0.34% (n = 330,000) | activation, % at 10 µM;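 active = at 10 µM dose, activation of 40% or more, normalized to positive control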
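Evaluation: % reporter activation, DMSO baseline versus tunicamycin full activation; System: CHO-CHOP luciferase reporter cell line; Input: 500 cells/well; Incubation: 6 h compound treatment, 37 °C; Measured by: Steady-Glo luciferase luminescence; Dosing: one dose, 10 µM in 0.5% DMSO; Buffer or medium: F12 medium, 10% FBS; Benchmarks: positive tunicamycin 10 µg/mL, negative DMSO alone.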
ABHD5-PLIN5 inh: inhibitors of human ABHD5-perilipin-5 interaction; AID 602281; Q00G26+Q8WTS1; inhibition, % at 4 µM; Split G. princeps luciferase complementation, luminescence, 4 h; actives 0.78% (n = 360,000);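 active = inhibition above the mean inhibition across every tested compound plus 3 SD, cut at about 22% in these data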
Target sequence (Q00G26 whole entry, looked up): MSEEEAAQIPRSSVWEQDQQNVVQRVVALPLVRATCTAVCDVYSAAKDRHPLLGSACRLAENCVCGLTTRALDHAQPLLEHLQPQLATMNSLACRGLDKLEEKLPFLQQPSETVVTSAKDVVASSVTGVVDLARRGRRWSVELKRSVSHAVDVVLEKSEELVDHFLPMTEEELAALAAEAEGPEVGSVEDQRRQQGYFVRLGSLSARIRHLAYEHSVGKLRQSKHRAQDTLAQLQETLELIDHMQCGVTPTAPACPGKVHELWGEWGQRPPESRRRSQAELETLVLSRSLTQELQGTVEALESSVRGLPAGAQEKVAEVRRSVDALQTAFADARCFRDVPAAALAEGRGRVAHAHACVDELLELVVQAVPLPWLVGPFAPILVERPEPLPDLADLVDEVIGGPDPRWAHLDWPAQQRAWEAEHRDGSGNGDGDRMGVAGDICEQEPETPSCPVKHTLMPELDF
Target sequence (Q8WTS1 whole entry, looked up): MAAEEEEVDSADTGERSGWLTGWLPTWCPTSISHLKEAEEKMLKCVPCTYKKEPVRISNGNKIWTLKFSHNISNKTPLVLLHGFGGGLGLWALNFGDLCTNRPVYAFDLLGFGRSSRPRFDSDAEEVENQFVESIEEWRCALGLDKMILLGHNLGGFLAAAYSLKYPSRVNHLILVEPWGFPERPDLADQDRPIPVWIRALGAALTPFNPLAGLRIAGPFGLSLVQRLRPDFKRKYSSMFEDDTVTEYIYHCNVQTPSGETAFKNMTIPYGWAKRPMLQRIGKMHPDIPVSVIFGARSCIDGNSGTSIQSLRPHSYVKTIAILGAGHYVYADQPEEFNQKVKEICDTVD
Mdm2 MdmX PPI: disrupts the human Mdm2-MdmX interaction | inhibition, % at 8 µM | actives 3% (n = 330,000) | SaOS-2 split-luciferase Mdm2/MdmX complementation, luminescence | AID 485346 | O15151+Q00987;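 active = inhibition of at least 50% at 8 µM in the primary screen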
XBP1 UPR activ: activators of adaptive arm of unfolded protein response (XBP1) | CHO-XBP1 luciferase reporter, IRE1-XBP1 UPR activation, luminescence; percent of tunicamycin response, DMSO as zero | activation, % at 20 µM | actives 0.33% (n = 330,000);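 active = versus positive control, 20 µM dose yields 30% or more activation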
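Assay system: CHO-XBP1 luciferase reporter cells; Schedule: 6 h treatment, 37 °C; Detection: glow luminescence from Steady-Glo reagent; Benchmarks: high control tunicamycin 10 µg/mL final, low control DMSO vehicle only.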
UPR XBP1 confirm: adaptive UPR (XBP1) activation, confirmed | actives 63% (n = 1,000) | CHO-XBP1 IRE1-XBP1 luciferase reporter, luminescence | shares compounds with XBP1 UPR activ | activation, % at 20 µM;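 active = reporter signal at least 30% of the positive control's activation in two or more of four replicate wells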
Mdm2-MdmX conf: confirmation of human Mdm2/MdmX interaction inhibitors; shares compounds with Mdm2 MdmX PPI; Mdm2-MdmX binding, luminescent assay; inhibition, % at 8 µM; actives 55% (n = 10,000); in the data active = inhibition above about 40%
FLuc counter: inhibits full-length luciferase, flagging false Mdm2/MdmX hits; shares compounds with Mdm2 MdmX PPI; SaOS-2 full-length luciferase counterscreen, luminescence; inhibition, % at 8 µM; actives 77% (n = 6,200);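 active = mean inhibition at 8 µM reaching about 37%, which flags the compound as non-specific, limit read from the data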;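 also: p53-null SaOS-2 cells with luciferase driven by a doxycycline-inducible promoter; compound on cells about two nights before reading with doxycycline added after day one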
Each line names hits and unclear results; the compound was inactive in the other large screens (follow-up assays come after a bar, where shown).

CCCCN(CC)S(=O)(=O)c1ccc(C(=O)N(CCCN(C)C)c2nc3cc(C)cc(C)c3s2)cc1	Mdm2 MdmX PPI 71, XBP1 UPR activ 45 | UPR XBP1 confirm 36 | Mdm2-MdmX conf inactive
Cc1ccc(-n2nc3c(N4CCC(C(=O)NCCc5cccs5)CC4)nnc(C)c3c2C)cc1	Mdm2 MdmX PPI 54.5, XBP1 UPR activ 31.1 | UPR XBP1 confirm 45.5 | Mdm2-MdmX conf inactive | FLuc counter 89.2
Cc1ccccc1CSc1nnc(NC(=O)Cc2cccs2)s1	none
NCC(O)COCCC12CC3CC(CC(C3)C1)C2 (centres undefined)	none
COc1ccc(Nc2nc(N)c([N+](=O)[O-])c(NC3CCCCC3)n2)cc1	Mdm2 MdmX PPI 70, XBP1 UPR activ 53 | UPR XBP1 confirm 35 | Mdm2-MdmX conf inactive
CN(CC(=O)Nc1cccc(F)c1)C(=O)c1ccc(OCC2CCCO2)cc1 (centres undefined)	none
O=C1c2cccc3cccc(c23)C(=O)N1CC1CCN(CC(O)COCc2ccc3c(c2)OCO3)CC1 (centres undefined)	none
Oc1[nH]c2ccccc2c1N=Nc1nc(Nc2ccccc2)nc(N2CCOCC2)n1	Mdm2 MdmX PPI 80, XBP1 UPR activ 86 | UPR XBP1 confirm inactive | Mdm2-MdmX conf 81 | FLuc counter 59
CS(=O)(=O)c1ccc2nc(NC(=O)c3ccccc3)sc2c1	none
CC12CCC(C(=O)N3CCCCC3)(CC1=O)C2(C)C (centres undefined)	none
FC(F)(F)c1cccc(-c2cc3nc(NCCOc4ccccc4)ccn3n2)c1	none (no result: UPR CHOP act, Mdm2 MdmX PPI, XBP1 UPR activ)
CCC(=O)Nc1nnc(SCC(=O)c2ccc3c(c2)Cc2ccccc2-3)s1	Mdm2 MdmX PPI 54.8, XBP1 UPR activ 52.0 | UPR XBP1 confirm 28.9 | Mdm2-MdmX conf inactive
Cn1nnnc1Sc1ncnc2scc(-c3ccc(Br)cc3)c12	Mdm2 MdmX PPI 99.2, XBP1 UPR activ 99.6 | UPR XBP1 confirm 140.8 | Mdm2-MdmX conf 100.0 | FLuc counter 53.0
COc1cc(/C=N/Nc2nc(Nc3ccccc3)nc(-n3nc(C)cc3C)n2)cc(OC)c1OC	Mdm2 MdmX PPI 69, XBP1 UPR activ 72 | UPR XBP1 confirm 90 | Mdm2-MdmX conf 66 | FLuc counter 78
CCOC(=O)Nc1ccc2c(c1)N(C(=O)CCN(CC)CC)c1ccccc1CC2	none
CCOc1cc(-c2nc(-c3ccccc3OC)no2)cc(OCC)c1OCC	none
CC(=O)O[C@H]1[C@@H](O)[C@H](O)[C@H](Oc2c(O)c(C)c3c4c2[C@@H](C)CC[C@@H]4[C@@H](C)C[C@H]3C=C(C)C)O[C@H]1C	Mdm2 MdmX PPI 90.1, XBP1 UPR activ 46.8 | UPR XBP1 confirm inactive | Mdm2-MdmX conf inactive
O=C(NCc1ccccc1)c1cc(C2COCCN2C(=O)c2cccs2)on1 (centres undefined)	none (no result: UPR CHOP act, Mdm2 MdmX PPI, XBP1 UPR activ)
COc1cc(/C=C/c2ccc3cccc(O)c3n2)cc(Cl)c1OC	Mdm2 MdmX PPI 100, XBP1 UPR activ 66 | UPR XBP1 confirm inactive | Mdm2-MdmX conf inactive
O=Cc1cc2ccccc2nc1SCc1ccc(Cl)c(Cl)c1	Mdm2 MdmX PPI 64, XBP1 UPR activ 34 | UPR XBP1 confirm 39 | Mdm2-MdmX conf 62 | FLuc counter 86
Cc1cc(NC(=O)Cn2cnc3c(nnn3-c3cccc(F)c3)c2=O)no1	none
COc1cc(/C=N/Nc2nc(Nc3ccc(C)cc3)nc(-n3nc(C)cc3C)n2)cc(OC)c1OC	Mdm2 MdmX PPI 59, XBP1 UPR activ 50 | UPR XBP1 confirm 69 | Mdm2-MdmX conf 73 | FLuc counter 62
O=C(c1ccc(S(=O)(=O)c2ccc(Cl)cc2)cc1)N1CCOCC1	none
CCC(C(=O)OCC(=O)Nc1ccc(F)cc1)c1ccccc1 (centres undefined)	none
Cc1ccccc1C1c2[nH]c3ccccc3c2C[C@H]2C(=O)N(C3CCN(Cc4ccccc4)CC3)CC(=O)N12 (some centres undefined)	none
Cc1ccc(-c2nnn(CC(=O)Nc3ccc(S(=O)(=O)N4CCC(C)CC4)cc3)n2)cc1	Mdm2 MdmX PPI 52, XBP1 UPR activ 44 | UPR XBP1 confirm 56 | Mdm2-MdmX conf inactive
O=C1c2cccc3cccc(c23)C(=O)N1Nc1ccccc1	none
CC1=Nn2c(nnc2C2CCCCC2)SC1	none
Cc1nc(N2CCN(C(=O)c3cnccn3)CC2)c2c3c(sc2n1)CC(C(C)(C)C)CC3 (centres undefined)	Mdm2 MdmX PPI 70, XBP1 UPR activ 34 | UPR XBP1 confirm inactive | Mdm2-MdmX conf inactive
COCCN=C1N[C@@H](c2ccccc2)C(C(=O)OC)=C(C)N1Cc1ccccc1	none
Cc1ccc2nc(SCC(=O)Nc3ccc(C(N)=O)cc3)[nH]c2c1	none
Cc1csc2nc(COC(=O)c3ccc(Cl)c([N+](=O)[O-])c3)cc(=O)n12	Mdm2 MdmX PPI 89, XBP1 UPR activ 71 | UPR XBP1 confirm inactive | Mdm2-MdmX conf inactive
CCc1sc2nc(SCC(=O)Nc3cc(C)on3)n(-c3cccc(OC)c3)c(=O)c2c1C	Mdm2 MdmX PPI 91.6, XBP1 UPR activ 40.1 | UPR XBP1 confirm 80.8 | Mdm2-MdmX conf 65.6 | FLuc counter 76.7
Cc1cc(NC(=O)c2cncc(Br)c2)ccc1NC(=O)c1cc2ccccc2o1	Mdm2 MdmX PPI 74.5, XBP1 UPR activ 34.7 | UPR XBP1 confirm 80.8 | Mdm2-MdmX conf 50.7 | FLuc counter inactive
CCOC(=O)c1c(C)n(C)c2ccc(OC)c(NC(=O)CN3CCCCC3)c12	none
COc1cc(OC)c2c(-c3cccc(-c4ccc(CO)cc4)c3)cc(=O)oc2c1	Mdm2 MdmX PPI 74, XBP1 UPR activ 34 | UPR XBP1 confirm 30 | Mdm2-MdmX conf 63 | FLuc counter 62
COc1ccc([C@H]2CC(=O)C=C(c3cc(C)ccc3OC)C2)cc1	none
CCOC(=O)c1c(NC(=O)c2cccs2)sc(C)c1CC	none
COc1ccc2oc(-c3ccc(NC(=O)c4ccc(N5CCOCC5)c([N+](=O)[O-])c4)cc3)nc2c1	Mdm2 MdmX PPI 56, XBP1 UPR activ 64 | UPR XBP1 confirm inactive | Mdm2-MdmX conf inactive
O=C(CC1C[C@H](C(=O)N2CCCCC2)[C@@]2(CCc3ccccc3)c3[nH]c4ccccc4c3CCN2C1=O)NCCC1=CCCCC1 (some centres undefined)	Mdm2 MdmX PPI 79.2, XBP1 UPR activ 125.7 | UPR XBP1 confirm 92.6 | Mdm2-MdmX conf inactive
C[C@H]1CN([C@@H](C)CO)C(=O)c2cccc(NC(=O)Nc3ccc(C(F)(F)F)cc3)c2O[C@@H]1CN(C)C(=O)Nc1ccc(F)cc1	none
